Assay results: ChEMBL document CHEMBL4689842, “EUbOPEN Chemogenomics Library wave 1” (2021)

Tested on: HEK-293T
Test: Multiplex assay against HEK293T;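 for Population Tubulin-Different-Phenotype (%): share of the cells with healthy nuclei that show this phenotype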
Type: toxicity, cell-based
Settings: human
In short: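 On a CQ1 microscope at 37°C and 5% CO2, live cells were imaged after compound addition. They had been stained at seeding with Hoechst33342, BioTracker Green Microtubule Cytoskeleton Dye, MitoTracker Red and Annexin V Alexa Fluor 680. CellPathfinder machine-learning gating assigned cells to Hoechst high-intensity objects or normal cells, normal cells to healthy, pyknosed or fragmented nuclei, and pyknosed cells to mitotic or apoptotic. Tubulin, mitochondrial-mass and membrane-permeability phenotypes are per cents of healthy-nucleus cells.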

[1] = 12 h, 1 µM, compound concentration 1 uM, replicate 1
[2] = 12 h, 1 µM, compound concentration 1 uM, replicate 2
[3] = 12 h, 10 µM, compound concentration 10 uM, replicate 1
[4] = 12 h, 10 µM, compound concentration 10 uM, replicate 2
[5] = 24 h, 1 µM, compound concentration 1 uM, replicate 1
[6] = 24 h, 1 µM, compound concentration 1 uM, replicate 2
[7] = 24 h, 10 µM, compound concentration 10 uM, replicate 1
[8] = 24 h, 10 µM, compound concentration 10 uM, replicate 2

O=C(Nc1cccnn1)N1CCC(=Cc2cccc(Oc3ccc(C(F)(F)F)cn3)c2)CC1
Population Apoptotic (%) [1]: 22% | Population Fragmented Nuclei (%) [1]: 20% | Population Healthy Nuclei (%) [1]: 46% | Population Hoechst High Intensity Objects (%) [1]: 16% | Population Membrane Permeable-Phenotype (%) [1]: 10% | Population Mitochondria Different-Phenotype (%) [1]: 17% | Population Mitotic Cells (%) [1]: 77% | Population Normal (%) [1]: 83% | Population Pyknosed Nuclei (%) [1]: 33% | Population Tubulin-Different-Phenotype (%) [1]: 29% | Total Cell Count [1]: 578 | Population Apoptotic (%) [2]: 17% | Population Fragmented Nuclei (%) [2]: 5% | Population Healthy Nuclei (%) [2]: 83% | Population Hoechst High Intensity Objects (%) [2]: 9% | Population Membrane Permeable-Phenotype (%) [2]: 7% | Population Mitochondria Different-Phenotype (%) [2]: 30% | Population Mitotic Cells (%) [2]: 82% | Population Normal (%) [2]: 90% | Population Pyknosed Nuclei (%) [2]: 11% | Population Tubulin-Different-Phenotype (%) [2]: 62% | Total Cell Count [2]: 1415 | Population Apoptotic (%) [3]: 30% | Population Fragmented Nuclei (%) [3]: 13% | Population Healthy Nuclei (%) [3]: 67% | Population Hoechst High Intensity Objects (%) [3]: 9% | Population Membrane Permeable-Phenotype (%) [3]: 3% | Population Mitochondria Different-Phenotype (%) [3]: 4% | Population Mitotic Cells (%) [3]: 69% | Population Normal (%) [3]: 90% | Population Pyknosed Nuclei (%) [3]: 18% | Population Tubulin-Different-Phenotype (%) [3]: 5% | Total Cell Count [3]: 619 | Population Apoptotic (%) [4]: 8% | Population Fragmented Nuclei (%) [4]: 7% | Population Healthy Nuclei (%) [4]: 88% | Population Hoechst High Intensity Objects (%) [4]: 1% | Population Membrane Permeable-Phenotype (%) [4]: 1% | Population Mitochondria Different-Phenotype (%) [4]: 12% | Population Mitotic Cells (%) [4]: 91% | Population Normal (%) [4]: 98% | Population Pyknosed Nuclei (%) [4]: 4% | Population Tubulin-Different-Phenotype (%) [4]: 6% | Total Cell Count [4]: 1821 | Population Apoptotic (%) [5]: 31% | Population Fragmented Nuclei (%) [5]: 16% | Population Healthy Nuclei (%) [5]: 56% | Population Hoechst High Intensity Objects (%) [5]: 15% | Population Membrane Permeable-Phenotype (%) [5]: 12% | Population Mitochondria Different-Phenotype (%) [5]: 19% | Population Mitotic Cells (%) [5]: 68% | Population Normal (%) [5]: 84% | Population Pyknosed Nuclei (%) [5]: 27% | Population Tubulin-Different-Phenotype (%) [5]: 54% | Total Cell Count [5]: 519 | Population Apoptotic (%) [6]: 8% | Population Fragmented Nuclei (%) [6]: 6% | Population Healthy Nuclei (%) [6]: 83% | Population Hoechst High Intensity Objects (%) [6]: 10% | Population Membrane Permeable-Phenotype (%) [6]: 10% | Population Mitochondria Different-Phenotype (%) [6]: 30% | Population Mitotic Cells (%) [6]: 91% | Population Normal (%) [6]: 89% | Population Pyknosed Nuclei (%) [6]: 10% | Population Tubulin-Different-Phenotype (%) [6]: 82% | Total Cell Count [6]: 1537 | Population Apoptotic (%) [7]: 17% | Population Fragmented Nuclei (%) [7]: 9% | Population Healthy Nuclei (%) [7]: 83% | Population Hoechst High Intensity Objects (%) [7]: 4% | Population Membrane Permeable-Phenotype (%) [7]: 8% | Population Mitochondria Different-Phenotype (%) [7]: 2% | Population Mitotic Cells (%) [7]: 82% | Population Normal (%) [7]: 95% | Population Pyknosed Nuclei (%) [7]: 7% | Population Tubulin-Different-Phenotype (%) [7]: 5% | Total Cell Count [7]: 783 | Population Apoptotic (%) [8]: 2% | Population Fragmented Nuclei (%) [8]: 22% | Population Healthy Nuclei (%) [8]: 74% | Population Hoechst High Intensity Objects (%) [8]: 3% | Population Membrane Permeable-Phenotype (%) [8]: 3% | Population Mitotic Cells (%) [8]: 97% | Population Normal (%) [8]: 96% | Population Pyknosed Nuclei (%) [8]: 2% | Population Tubulin-Different-Phenotype (%) [8]: 8% | Total Cell Count [8]: 3029
